# ChEMBL document CHEMBL1129444, “Peptidomimetic inhibitors of herpes simplex virus ribonucleotide reductase with improved in vivo antiviral activity” (J Med Chem, 1996)
# *1 amine or outer side, *2 acyl side, *3 side chain or, on linkers, in order; H or OH if unused. Where a SMILES comes first, the peptide text is derived from it. [ ]: non-standard residue; d: D form. The star is where a group is joined. Asp(3,3-(CH2)4) = N[C@H](C(=O)O)C1(C(=O)O)CCCC1; Dibenzylacetyl = O=C(C(Cc1ccccc1)Cc1ccccc1)*; Leu(γ-Me)ol = CC(C)(C)C[C@@H](CO)N*; tBuAla = CC(C)(C)C[C@H](N)C(=O)O; Tle = CC(C)(C)[C@H](N)C(=O)O; NMeV = CN[C@H](C(=O)O)C(C)C; X1 = CC[C@@H](N*)C(C)(C)C; NH(3-pentyl) = CCC(CC)N*; Pyrrolidide = C1CCN(*)C1; NHcHex = C1CCC(N*)CC1; CO = O=C([*:1])[*:2]; X2 = CCCC(CCC)N*; NHiPr = CC(C)N*
# Experiments:
# [1] = molecular target: Ribonucleotide reductase large subunit R1 (Herpes simplex virus); experiment: Inhibitory effect was evaluated on Herpes simplex virus (HSV) ribonucleotide reductase (RR) enzyme.
# [2] = test system: BHK-21; experiment: Effective concentration was evaluated against HSV-1 by using serum starved baby hamster kidney cells in a colorimetric viral yield assay.; format: functional, cell-based; conditions: Mesocricetus auratus
# How it was run: (§1)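 Viral yield in serum-starved BHK cells, read colorimetrically. EC50 reported as mean of at least three separate determinations with standard deviation. Cytotoxicity measured in parallel by MTT (tetrazolium) metabolic assay to give CC50.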
# [3] = test system: BHK-21; experiment: Effective concentration was evaluated against HSV-2 by using serum starved baby hamster kidney cells in a colorimetric viral yield assay.; format: functional, cell-based; conditions: Mesocricetus auratus
# How it was run: as §1
Compound,IC50 [1] [µM],EC50 [2] [µM],EC50 [3] [µM]
CC(C)C[C@H](NC(=O)[C@H](CC(=O)O)NC(=O)[C@H](CC(=O)N1CCCC1)NC(=O)[C@@H](NC(=O)NC1[C@@H](C)CCC[C@@H]1C)C(C)C)C(=O)O.CC(C)C[C@H](NC(=O)[C@H](CC(=O)O)NC(=O)[C@H](CC(=O)N1CCCC1)NC(=O)[C@@H](NC(=O)NC1[C@H](C)CCC[C@H]1C)C(C)C)C(=O)O,0.02,,
CCC(CC)NC(=O)N[C@H](C(=O)N[C@@H](CC(=O)N1CCCC1)C(=O)N[C@@H](CC(=O)O)C(=O)N[C@H](C)C(C)(C)C)C(C)(C)C,0.027,,
CCC(CC)NC(=O)N[C@H](C(=O)N[C@@H](CC(=O)N1CCCC1)C(=O)N[C@@H](CC(=O)O)C(=O)NCCC(C)(C)C)C(C)(C)C,0.1,,
CC[C@@H](NC(=O)[C@@H](NC(=O)[C@@H](CC(=O)[C@@H](NC(=O)N[C@@H]1[C@H](C)CCC[C@@H]1C)C(C)(C)C)CC(=O)N1CCCC1)C1(C(=O)O)CCCC1)C(C)(C)C,,50,80
CCC(CC)NC(=O)N[C@H](C(=O)N[C@@H](CC(=O)N1CCCC1)C(=O)N[C@@H](CC(=O)O)C(=O)NCC(C)(C)C)C(C)(C)C,0.04,,
CCC(CC)NC(=O)N[C@H](C(=O)N[C@@H](CC(=O)N1CCCC1)C(=O)N[C@@H](CC(=O)O)C(=O)NCC(C)C)C(C)(C)C,1.9,,
CCC(CC)NC(=O)N[C@H](C(=O)N[C@@H](CC(=O)C(C)(C)C)C(=O)N[C@@H](CC(=O)O)C(=O)N[C@@H](CC(C)C)C(=O)O)C(C)(C)C,0.003,,
C[C@@H]1CCC[C@H](C)[C@@H]1NC(=O)N[C@H](C(=O)C[C@@H](CC(=O)C(C)(C)C)C(=O)N[C@H](C(=O)NCC(C)(C)C)C1(C(=O)O)CCCC1)C(C)(C)C,,17,26
CCC(CC)NC(=O)N[C@H](C(=O)C[C@@H](CC(=O)N1CCCC1)C(=O)N[C@@H](CC(=O)O)C(=O)N[C@@H](CC(C)C)C(=O)O)C(C)(C)C,0.007,,
CCC(CC)NC(=O)N[C@H](C(=O)N[C@@H](CC(=O)N1CCCC1)C(=O)N[C@@H](CC(=O)O)C(=O)N[C@@H](C)C(C)(C)C)C(C)(C)C,2.7,,
CCC(CC)NC(=O)N[C@H](C(=O)N[C@@H](CC(=O)N1CCCC1)C(=O)N[C@@H](CC(=O)O)C(=O)N[C@H](CO)CC(C)(C)C)C(C)(C)C,0.006,,
CCC(CC)NC(=O)N[C@H](C(=O)N[C@@H](CC(=O)N1CCCC1)C(=O)N[C@@H](CC(=O)O)C(=O)NCCC(C)C)C(C)(C)C,0.35,,
CC[C@@H](NC(=O)[C@@H](NC(=O)[C@H](CC(=O)N1CCCC1)NC(=O)[C@@H](NC(=O)N[C@@H]1[C@H](C)CCC[C@@H]1C)C(C)(C)C)C1(C(=O)O)CCCC1)C(C)(C)C,,28,40
CCCC(CCC)NC(=O)N[C@H](C(=O)C[C@@H](CC(=O)C(C)(C)C)C(=O)N[C@H](C(=O)N[C@H](CC)C(C)(C)C)C1(C(=O)O)CCCC1)C(C)(C)C,,6,5
CCC(CC)NC(=O)N[C@H](C(=O)C[C@@H](CC(=O)C(C)(C)C)C(=O)N[C@@H](CC(=O)O)C(=O)N[C@@H](CC(C)C)C(=O)O)C(C)(C)C,0.005,,
CCC(CC)NC(=O)N[C@H](C(=O)N[C@@H](CC(=O)N1CCCC1)C(=O)N[C@@H](CC(=O)O)C(=O)N[C@@H](CC)C(C)(C)C)C(C)(C)C,2,,

Compound,IC50 [1] [µM],EC50 [2] [µM],EC50 [3] [µM]
CC[C@@H](NC(=O)[C@@H](NC(=O)[C@H](CC(=O)C(C)(C)C)NC(=O)[C@@H](NC(=O)N[C@@H]1[C@H](C)CCC[C@@H]1C)C(C)(C)C)C1(C(=O)O)CCCC1)C(C)(C)C,,13,13
CC[C@@H](NC(=O)[C@@H](NC(=O)[C@@H](CC(=O)[C@@H](NC(=O)N[C@@H]1[C@H](C)CCC[C@@H]1C)C(C)(C)C)CC(=O)C(C)(C)C)C1(C(=O)O)CCCC1)C(C)(C)C,,6,7
C[C@@H]1CCC[C@H](C)[C@@H]1NC(=O)N[C@H](C(=O)C[C@@H](CC(=O)C(C)(C)C)C(=O)N[C@H](C(=O)N[C@H](CO)CC(C)(C)C)C1(C(=O)O)CCCC1)C(C)(C)C,,26,26
CC[C@@H](NC(=O)[C@@H](NC(=O)[C@@H](CC(=O)[C@@H](NC(=O)[C@H](C(C)C)N(C)C(=O)C(Cc1ccccc1)Cc1ccccc1)C(C)(C)C)CC(=O)C(C)(C)C)C1(C(=O)O)CCCC1)C(C)(C)C,,1.3,1.6
CCC(CC)NC(=O)N[C@H](C(=O)N[C@@H](CC(=O)N1CCCC1)C(=O)N[C@@H](CC(=O)O)C(=O)N[C@H](CC)C(C)(C)C)C(C)(C)C,0.018,,
"CC[C@@H](NC(=O)[C@@H](NC(=O)[C@H](CC(=O)N1CCCC1)NC(=O)[C@@H](NC(=O)[C@H](C(C)C)N(C)C(=O)C(Cc1ccccc1)Cc1ccccc1)C(C)(C)C)C1(C(=O)O)CCCC1)C(C)(C)C (Dibenzylacetyl-[NMeV][Tle]D(Pyrrolidide)[Asp(3,3-(CH2)4)]-X1)",,0.8,1.8
"CC(C)[C@@H](C(=O)N[C@H](C(=O)N[C@@H](CC(=O)N1CCCC1)C(=O)N[C@H](C(=O)N[C@H](CO)CC(C)(C)C)C1(C(=O)O)CCCC1)C(C)(C)C)N(C)C(=O)C(Cc1ccccc1)Cc1ccccc1 (Dibenzylacetyl-[NMeV][Tle]D(Pyrrolidide)[Asp(3,3-(CH2)4)]-{Leu(γ-Me)ol})",,3.1,4.2
CC(C)C[C@H](NC(=O)[C@H](CC(=O)O)NC(=O)[C@H](CC(=O)N1CCCC1)NC(=O)[C@@H](NC(=O)NC1[C@H](C)CCC[C@@H]1C)C(C)C)C(=O)O (stereo in doubt; 7),0.055,,
CC(C)C[C@H](NC(=O)[C@H](CC(=O)O)NC(=O)[C@H](CC(=O)N1CCCC1)NC(=O)[C@@H](NC(=O)NC1[C@H](C)CCC[C@@H]1C)C(C)C)C(=O)O (stereo in doubt; 9),0.002,,
CCC(CC)NC(=O)N[C@H](C(=O)N[C@@H](CC(=O)N1CCCC1)C(=O)N[C@@H](CC(=O)O)C(=O)N[C@@H](CC(C)C)C(=O)O)C(C)C ({NH(3-pentyl)-CO}-VD(Pyrrolidide)DL-OH),0.015,,
CCC(CC)NC(=O)N[C@H](C(=O)N[C@@H](CC(=O)N1CCCC1)C(=O)N[C@@H](CC(=O)O)C(=O)N[C@@H](CC(C)C)C(=O)O)C(C)(C)C ({NH(3-pentyl)-CO}-[Tle]D(Pyrrolidide)DL-OH),0.003,,
CCC(CC)NC(=O)N[C@H](C(=O)N[C@@H](CC(=O)N1CCCC1)C(=O)N[C@@H](CC(=O)O)C(=O)N[C@@H](CC(C)(C)C)C(=O)O)C(C)(C)C ({NH(3-pentyl)-CO}-[Tle]D(Pyrrolidide)D[tBuAla]-OH),0.0006,,
CC(C)C[C@H](NC(=O)[C@H](CC(=O)O)NC(=O)[C@H](CC(=O)N1CCCC1)NC(=O)[C@@H](NC(=O)NC1CCCCC1)C(C)C)C(=O)O ({NHcHex-CO}-VD(Pyrrolidide)DL-OH),0.5,,
CC(C)C[C@H](NC(=O)[C@H](CC(=O)O)NC(=O)[C@H](CC(=O)N1CCCC1)NC(=O)[C@@H](NC(=O)NC(C)C)C(C)C)C(=O)O ({NHiPr-CO}-VD(Pyrrolidide)DL-OH),0.44,,
CCCC(CCC)NC(=O)N[C@H](C(=O)N[C@@H](CC(=O)N1CCCC1)C(=O)N[C@@H](CC(=O)O)C(=O)N[C@@H](CC(C)C)C(=O)O)C(C)C ({X2-CO}-VD(Pyrrolidide)DL-OH),0.007,,
Nc1nc2c(ncn2COCCO)c(=O)[nH]1 [ACYCLOVIR],,2,2
